# From ChEMBL document CHEMBL1926614, “Substituted thiazoles V. synthesis and antitumor activity of novel thiazolo[2,3-b]quinazoline and pyrido[4,3-d]thiazolo[3,2-a]pyrimidine analogues” (2012)
# Tests used:
# Format in all cases: functional
# UACC-257 = experiment: Growth inhibition of human UACC257 cells at 10 uM after 48 hrs by coulter counting; conditions: UACC-257, 48 h, read-out: GI
# Procedure, shortened: (§1)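 Single-dose screen in the NCI 60 human tumor cell line panel (nine subpanels). Compounds dissolved in DMSO and diluted in phosphate buffered saline, keeping final DMSO below 1%. Added in duplicate wells to cells at 6 × 10⁴ cells/ml. Controls held PBS and DMSO at matching dilutions. Incubated at 37 °C, humidified, 5% CO₂. Reported as percent growth of treated cells.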
# UACC-62 = experiment: Growth inhibition of human UACC62 cells at 10 uM after 48 hrs by coulter counting; conditions: UACC-62, 48 h, read-out: GI; procedure, shortened: as §1
# SF-539 = experiment: Growth inhibition of human SF539 cells at 10 uM after 48 hrs by coulter counting; conditions: SF-539, 48 h, read-out: GI
# Procedure, shortened: (§2)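 Single-dose primary screen across the full NCI 60-cell-line panel. Stocks were made in DMSO and diluted in PBS to a final DMSO below 1%. Cultures at 6 × 10⁴ cells/ml were run in duplicate wells alongside PBS/DMSO vehicle controls at 37 °C in humidified 5% CO₂. Data were expressed as percent growth of treated cells.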
# CCRF-CEM = experiment: Growth inhibition of human CCRF-CEM cells at 10 uM after 48 hrs by coulter counting; conditions: read-out: GI; procedure, shortened: as §2
# HL-60(TB) = experiment: Growth inhibition of human HL-60(TB) cells at 10 uM after 48 hrs by coulter counting; conditions: HL-60, 48 h, read-out: GI
# Procedure, shortened: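 Test compound was dissolved in DMSO and diluted in phosphate-buffered saline to a final DMSO level below 1%. Dilutions were plated in duplicate with cell culture at 6 × 10⁴ cells/ml. Vehicle controls held PBS and DMSO at matching dilutions. Incubation was at 37 °C, humidified, under 5% CO₂. Data were reported as percent growth of treated cells.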
# K562 = experiment: Growth inhibition of human K562 cells at 10 uM after 48 hrs by coulter counting; conditions: K562, 48 h, read-out: GI; procedure, shortened: as §2
# MOLT-4 = experiment: Growth inhibition of human MOLT4 cells at 10 uM after 48 hrs by coulter counting; conditions: MOLT-4, 48 h, read-out: GI; procedure, shortened: as §2
# RPMI-8226 = experiment: Growth inhibition of human RPMI8226 cells at 10 uM after 48 hrs by coulter counting; conditions: RPMI-8226, 48 h, read-out: GI; procedure, shortened: as §2
# A549 = experiment: Growth inhibition of human A549 cells at 10 uM after 48 hrs by coulter counting; conditions: A549, 48 h, read-out: GI; procedure, shortened: as §2
# EKVX = experiment: Growth inhibition of human EKVX cells at 10 uM after 48 hrs by coulter counting; conditions: read-out: GI; procedure, shortened: as §2
# HOP-62 = experiment: Growth inhibition of human HOP62 cells at 10 uM after 48 hrs by coulter counting; conditions: HOP-62, 48 h, read-out: GI; procedure, shortened: as §2
# NCI-H226 = experiment: Growth inhibition of human NCI-H226 cells at 10 uM after 48 hrs by coulter counting; conditions: NCI-H226, 48 h, read-out: GI; procedure, shortened: as §2
# NCI-H23 = experiment: Growth inhibition of human NCI-H23 cells at 10 uM after 48 hrs by coulter counting; conditions: NCI-H23, 48 h, read-out: GI; procedure, shortened: as §2
# [1] = Growth inhibition of human NCI-322M cells at 10 uM after 48 hrs by coulter counting; conditions: read-out: GI; procedure, shortened: as §2
# NCI-H460 = experiment: Growth inhibition of human NCI-H460 cells at 10 uM after 48 hrs by coulter counting; conditions: NCI-H460, 48 h, read-out: GI; procedure, shortened: as §2
# NCI-H522 = experiment: Growth inhibition of human NCI-H522 cells at 10 uM after 48 hrs by coulter counting; conditions: NCI-H522, 48 h, read-out: GI; procedure, shortened: as §2
# HCT-116 = experiment: Growth inhibition of human HCT116 cells at 10 uM after 48 hrs by coulter counting; conditions: HCT-116, 48 h, read-out: GI; procedure, shortened: as §2
# HCC 2998 = experiment: Growth inhibition of human HCC2998 cells at 10 uM after 48 hrs by coulter counting; conditions: HCC 2998, 48 h, read-out: GI; procedure, shortened: as §2
# HT-29 = experiment: Growth inhibition of human HT-29 cells at 10 uM after 48 hrs by coulter counting; conditions: HT-29, 48 h, read-out: GI; procedure, shortened: as §2
# KM12 = experiment: Growth inhibition of human KM12 cells at 10 uM after 48 hrs by coulter counting; conditions: KM12, 48 h, read-out: GI; procedure, shortened: as §2
# SF-268 = experiment: Growth inhibition of human SF268 cells at 10 uM after 48 hrs by coulter counting; conditions: SF-268, 48 h, read-out: GI; procedure, shortened: as §2
# SF-295 = experiment: Growth inhibition of human SF295 cells at 10 uM after 48 hrs by coulter counting; conditions: SF-295, 48 h, read-out: GI; procedure, shortened: as §2
# SNB-19 = experiment: Growth inhibition of human SNB19 cells at 10 uM after 48 hrs by coulter counting; conditions: SNB-19, 48 h, read-out: GI; procedure, shortened: as §2
# SNB-75 = experiment: Growth inhibition of human SNB75 cells at 10 uM after 48 hrs by coulter counting; conditions: SNB-75, 48 h, read-out: GI; procedure, shortened: as §2
# U-251 = experiment: Growth inhibition of human U251 cells at 10 uM after 48 hrs by coulter counting; conditions: U-251, 48 h, read-out: GI; procedure, shortened: as §1
# LOX IMVI = experiment: Growth inhibition of human LOXIMVI cells at 10 uM after 48 hrs by coulter counting; conditions: read-out: GI; procedure, shortened: as §2
# M14 = experiment: Growth inhibition of human M14 cells at 10 uM after 48 hrs by coulter counting; conditions: M14, 48 h, read-out: GI; procedure, shortened: as §2
# MDA-MB-435 = experiment: Growth inhibition of human MDA-MB-435 cells at 10 uM after 48 hrs by coulter counting; conditions: MDA-MB-435, 48 h, read-out: GI; procedure, shortened: as §2
# SK-MEL-2 = experiment: Growth inhibition of human SK-MEL-2 cells at 10 uM after 48 hrs by coulter counting; conditions: SK-MEL-2, 48 h, read-out: GI; procedure, shortened: as §2
# SK-MEL-28 = experiment: Growth inhibition of human SK-MEL-28 cells at 10 uM after 48 hrs by coulter counting; conditions: SK-MEL-28, 48 h, read-out: GI; procedure, shortened: as §2
# SK-MEL-5 = experiment: Growth inhibition of human SK-MEL-5 cells at 10 uM after 48 hrs by coulter counting; conditions: SK-MEL-5, 48 h, read-out: GI; procedure, shortened: as §2
# IGROV-1 = experiment: Growth inhibition of human IGROV1 cells at 10 uM after 48 hrs by coulter counting; conditions: IGROV-1, 48 h, read-out: GI; procedure, shortened: as §2
# OVCAR-4 = experiment: Growth inhibition of human OVCAR4 cells at 10 uM after 48 hrs by coulter counting; conditions: OVCAR-4, 48 h, read-out: GI; procedure, shortened: as §2
# NCI/ADR-RES = experiment: Growth inhibition of human NCI/ADR-RES cells at 10 uM after 48 hrs by coulter counting; conditions: read-out: GI; procedure, shortened: as §2
# A498 = experiment: Growth inhibition of human A498 cells at 10 uM after 48 hrs by coulter counting; conditions: A498, 48 h, read-out: GI; procedure, shortened: as §2
# ACHN = experiment: Growth inhibition of human ACHN cells at 10 uM after 48 hrs by coulter counting; conditions: read-out: GI; procedure, shortened: as §2
# CAKI-1 = experiment: Growth inhibition of human Caki1 cells at 10 uM after 48 hrs by coulter counting; conditions: CAKI-1, 48 h, read-out: GI; procedure, shortened: as §2
# UO-31 = experiment: Growth inhibition of human UO31 cells at 10 uM after 48 hrs by coulter counting; conditions: UO-31, 48 h, read-out: GI; procedure, shortened: as §1
# DU-145 = experiment: Growth inhibition of human DU145 cells at 10 uM after 48 hrs by coulter counting; conditions: DU-145, 48 h, read-out: GI; procedure, shortened: as §2
# MCF7 = experiment: Growth inhibition of human MCF7 cells at 10 uM after 48 hrs by coulter counting; conditions: MCF7, 48 h, read-out: GI; procedure, shortened: as §2
# BT-549 = experiment: Growth inhibition of human BT549 cells at 10 uM after 48 hrs by coulter counting; conditions: BT-549, 48 h, read-out: GI; procedure, shortened: as §2
# T47D = experiment: Growth inhibition of human T47D cells at 10 uM after 48 hrs by coulter counting; conditions: read-out: GI; procedure, shortened: as §1
structure (smiles),measurement,setting,value
COc1ccc(/C=C2\CCCC3=C2N=C2SC=CN2C3c2ccc(OC)cc2)cc1 (configuration not stated),inhibition of growth at 10 µM,UACC-257,> 10%
same,inhibition of growth at 10 µM,UACC-62,> 10%
same,inhibition of growth at 10 µM,SF-539,> 10%
same,inhibition of growth at 10 µM,CCRF-CEM,> 10%
same,inhibition of growth at 10 µM,HL-60(TB),> 10%
same,inhibition of growth at 10 µM,K562,> 10%
same,inhibition of growth at 10 µM,MOLT-4,14.4%
same,inhibition of growth at 10 µM,RPMI-8226,21%
same,inhibition of growth at 10 µM,A549,> 10%
same,inhibition of growth at 10 µM,EKVX,12.5%
same,inhibition of growth at 10 µM,HOP-62,> 10%
same,inhibition of growth at 10 µM,NCI-H226,21.6%
same,inhibition of growth at 10 µM,NCI-H23,> 10%
same,inhibition of growth at 10 µM,[1],> 10%
same,inhibition of growth at 10 µM,NCI-H460,> 10%
same,inhibition of growth at 10 µM,NCI-H522,> 10%
same,inhibition of growth at 10 µM,HCT-116,17.6%
same,inhibition of growth at 10 µM,HCC 2998,> 10%
same,inhibition of growth at 10 µM,HT-29,> 10%
same,inhibition of growth at 10 µM,KM12,> 10%
same,inhibition of growth at 10 µM,SF-268,> 10%
same,inhibition of growth at 10 µM,SF-295,> 10%
same,inhibition of growth at 10 µM,SNB-19,> 10%
same,inhibition of growth at 10 µM,SNB-75,> 10%
same,inhibition of growth at 10 µM,U-251,> 10%
same,inhibition of growth at 10 µM,LOX IMVI,> 10%
same,inhibition of growth at 10 µM,M14,18.8%
same,inhibition of growth at 10 µM,MDA-MB-435,15.4%
same,inhibition of growth at 10 µM,SK-MEL-2,> 10%
same,inhibition of growth at 10 µM,SK-MEL-28,> 10%
same,inhibition of growth at 10 µM,SK-MEL-5,> 10%
same,inhibition of growth at 10 µM,IGROV-1,> 10%
same,inhibition of growth at 10 µM,OVCAR-4,15.4%
same,inhibition of growth at 10 µM,NCI/ADR-RES,> 10%
same,inhibition of growth at 10 µM,A498,> 10%
same,inhibition of growth at 10 µM,ACHN,> 10%
same,inhibition of growth at 10 µM,CAKI-1,11.3%
same,inhibition of growth at 10 µM,UO-31,32%
same,inhibition of growth at 10 µM,DU-145,> 10%
same,inhibition of growth at 10 µM,MCF7,> 10%
same,inhibition of growth at 10 µM,BT-549,> 10%
same,inhibition of growth at 10 µM,T47D,> 10%
